From ChEMBL document CHEMBL1139111, “Structure-activity relationship studies on quorum sensing ComX(RO-E-2) pheromone” (Bioorg Med Chem Lett, 2007)
pEC50: −log10 of the molar value. *1 amine or outer side, *2 acyl side, *3 side chain or, on linkers, in order; H or OH if unused. Where a SMILES comes first, the peptide text is derived from it. [ ]: non-standard residue; d: D form. X1 = CC(C)=CCC/C(C)=C\C[C@@]12c3ccccc3N[C@@H]1N([*:1])C[C@@H]2C(=O)[*:2]

What was measured:
[1] = Activity at beta-galactosidase in Bacillus subtilis
Summary of the method: (§1)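 B. subtilis tester strain carrying an srfA-lacZ fusion that responds to added pheromone. Overnight culture diluted 100-fold, added to sample solution, incubated 37 °C, 5 h, 150 rpm. β-Galactosidase measured with o-nitrophenyl-β-D-galactopyranoside at 30 °C, read at 420 nm. Analogs tested at concentrations up to 300 nM.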

Bacillus subtilis = assay: Activity at beta-galactosidase in Bacillus subtilis relative to ComXRO-E-2; design: concentration or dose not given beside the values; summary of the method: as §1

Q: With `CC(C)=CCC/C(C)=C\C[C@@]12c3ccccc3N[C@@H]1N(C(=O)[C@@H](N)Cc1ccccc1)C[C@@H]2C(=O)N[C@@H](CCC(=O)O)C(=O)N[C@@H](CCC(N)=O)C(=O)O` as the molecule, how does the pEC50 [1] read?
A: Its pEC50 is 8.10.

Q: What about the Activity (Bacillus subtilis) of the same molecule?
A: Its Activity is 70%.

Q: Which results are given for `CC[C@H](C)[C@H](N)C(=O)N[C@@H](Cc1ccccc1)C(=O)N1C[C@H](C(=O)O)[C@]2(C/C=C(/C)CCC=C(C)C)c3ccccc3N[C@H]12`?
A: pEC50 [1]: 6.80; Activity (Bacillus subtilis): 55%

Q: Which results are given for `CC[C@H](C)[C@H](N)C(=O)N[C@@H](Cc1ccccc1)C(=O)N1C[C@H](C(=O)N[C@@H](CCC(=O)O)C(=O)N[C@@H](CCC(N)=O)C(=O)O)[C@]2(C/C=C(/C)CCC=C(C)C)c3ccccc3N[C@H]12` (H-IF[X1]EQ-OH)?
A: pEC50 [1]: 8.22; Activity (Bacillus subtilis): 100%

Q: With `CC[C@H](C)[C@H](NC(=O)CN)C(=O)N[C@@H](Cc1ccccc1)C(=O)N1C[C@H](C(=O)N[C@@H](C)C(=O)N[C@@H](CCC(N)=O)C(=O)O)[C@]2(C/C=C(/C)CCC=C(C)C)c3ccccc3N[C@H]12` (H-GIF[X1]AQ-OH) as the molecule, how does the pEC50 [1] read?
A: The pEC50 was 8.52.

Q: And the Activity (Bacillus subtilis)?
A: Its Activity is 100%.

Q: With `CC[C@H](C)[C@H](NC(=O)CN)C(=O)N[C@@H](Cc1ccccc1)C(=O)N1C[C@H](C(=O)N[C@@H](CCC(=O)O)C(=O)N[C@@H](CCC(N)=O)C(=O)O)[C@]2(C/C=C(/C)CCC=C(C)C)c3ccccc3N[C@H]12` (H-GIF[X1]EQ-OH) as the molecule, how does the pEC50 [1] read?
A: Its pEC50 is 9.00.

Q: What about the Activity (Bacillus subtilis) of the same molecule?
A: Its Activity is 100%.

Q: With `CC[C@H](C)[C@H](NC(=O)CNC(=O)[C@H](C)N)C(=O)N[C@@H](Cc1ccccc1)C(=O)N1C[C@H](C(=O)N[C@@H](CCC(=O)O)C(=O)N[C@@H](CCC(N)=O)C(=O)O)[C@]2(C/C=C(/C)CCC=C(C)C)c3ccccc3N[C@H]12` (H-AGIF[X1]EQ-OH) as the molecule, how does the pEC50 [1] read?
A: The pEC50 was 9.00.

Q: And the Activity (Bacillus subtilis)?
A: The Activity was 100%.

Q: What does the source list for `CC(C)=CCC/C(C)=C\C[C@@]12c3ccccc3N[C@@H]1N(C(=O)[C@H](Cc1ccccc1)NC(=O)[C@H](C)NC(=O)CN)C[C@@H]2C(=O)N[C@@H](CCC(=O)O)C(=O)N[C@@H](CCC(N)=O)C(=O)O` (H-GAF[X1]EQ-OH)?
A: pEC50 [1]: 8.00; Activity (Bacillus subtilis): 95%

Q: With `CC[C@H](C)[C@H](NC(=O)CN)C(=O)N[C@@H](C)C(=O)N1C[C@H](C(=O)N[C@@H](CCC(=O)O)C(=O)N[C@@H](CCC(N)=O)C(=O)O)[C@]2(C/C=C(/C)CCC=C(C)C)c3ccccc3N[C@H]12` (H-GIA[X1]EQ-OH) as the molecule, how does the pEC50 [1] read?
A: The pEC50 was 7.70.

Q: And the Activity (Bacillus subtilis)?
A: Its Activity is 90%.

Q: With `CC[C@H](C)[C@H](NC(=O)CN)C(=O)N[C@@H](Cc1ccccc1)C(=O)N1C[C@H](C(=O)O)[C@]2(C/C=C(/C)CCC=C(C)C)c3ccccc3N[C@H]12` as the molecule, how does the pEC50 [1] read?
A: Its pEC50 is 6.89.

Q: And the Activity (Bacillus subtilis)?
A: The Activity was 60%.

Q: With `CC(C)=CCC/C(C)=C\C[C@@]12c3ccccc3N[C@@H]1NC[C@@H]2C(=O)N[C@@H](CCC(=O)O)C(=O)N[C@@H](CCC(N)=O)C(=O)O` as the molecule, how does the pEC50 [1] read?
A: Its pEC50 is under 6.52.

Q: And the Activity (Bacillus subtilis)?
A: The Activity was 15%.

Q: With `CC[C@H](C)[C@H](N)C(=O)N[C@@H](Cc1ccccc1)C(=O)N1C[C@H](C(=O)N[C@@H](CCC(=O)O)C(=O)O)[C@]2(C/C=C(/C)CCC=C(C)C)c3ccccc3N[C@H]12` as the molecule, how does the pEC50 [1] read?
A: Its pEC50 is 7.70.

Q: And the Activity (Bacillus subtilis)?
A: The Activity was 80%.

Q: What does the source list for `CC[C@H](C)[C@H](NC(=O)CN)C(=O)N[C@@H](Cc1ccccc1)C(=O)N1C[C@H](C(=O)N[C@@H](CCC(=O)O)C(=O)O)[C@]2(C/C=C(/C)CCC=C(C)C)c3ccccc3N[C@H]12` (H-GIF[X1]E-OH)?
A: pEC50 [1]: 7.70; Activity (Bacillus subtilis): 80%

Q: With `CC(C)=CCC/C(C)=C\C[C@@]12c3ccccc3N[C@@H]1N(C(=O)[C@@H](N)Cc1ccccc1)C[C@@H]2C(=O)N[C@@H](CCC(=O)O)C(=O)O` as the molecule, how does the pEC50 [1] read?
A: Its pEC50 is 7.70.

Q: And the Activity (Bacillus subtilis)?
A: Its Activity is 60%.

Q: With `CC[C@H](C)[C@H](NC(=O)[C@@H](C)N)C(=O)N[C@@H](Cc1ccccc1)C(=O)N1C[C@H](C(=O)N[C@@H](CCC(=O)O)C(=O)N[C@@H](CCC(N)=O)C(=O)O)[C@]2(C/C=C(/C)CCC=C(C)C)c3ccccc3N[C@H]12` as the molecule, how does the pEC50 [1] read?
A: Its pEC50 is 8.52.

Q: And the Activity (Bacillus subtilis)?
A: Its Activity is 100%.

Q: With `CC[C@H](C)[C@H](NC(=O)CN)C(=O)N[C@@H](Cc1ccccc1)C(=O)N1C[C@H](C(=O)N[C@@H](CCC(=O)O)C(=O)N[C@@H](C)C(=O)O)[C@]2(C/C=C(/C)CCC=C(C)C)c3ccccc3N[C@H]12` (H-GIF[X1]EA-OH) as the molecule, how does the pEC50 [1] read?
A: Its pEC50 is 7.70.

Q: What about the Activity (Bacillus subtilis) of the same molecule?
A: The Activity was 95%.
